Test results reported in PMC3229621 (Biochemical pharmacology, 2011).

How the values were obtained:
CYP26A1 [1] = target: T1, CYP26A1 (Homo sapiens, UniProt O43174); test: Depletion of 4-OH-RA, 18-OH-RA and 4-oxo-RA by recombinant CYP26A1; format: in vitro ADME; conditions: for kdep (depletion rate constant): CYP26A1, 200 nM initial substrate, mono-exponential decay; for fold efficiency of CYP26A1 over CYP26B1 in depleting substrate: CYP26A1 vs CYP26B1
T1 sequence (O43174 1-497): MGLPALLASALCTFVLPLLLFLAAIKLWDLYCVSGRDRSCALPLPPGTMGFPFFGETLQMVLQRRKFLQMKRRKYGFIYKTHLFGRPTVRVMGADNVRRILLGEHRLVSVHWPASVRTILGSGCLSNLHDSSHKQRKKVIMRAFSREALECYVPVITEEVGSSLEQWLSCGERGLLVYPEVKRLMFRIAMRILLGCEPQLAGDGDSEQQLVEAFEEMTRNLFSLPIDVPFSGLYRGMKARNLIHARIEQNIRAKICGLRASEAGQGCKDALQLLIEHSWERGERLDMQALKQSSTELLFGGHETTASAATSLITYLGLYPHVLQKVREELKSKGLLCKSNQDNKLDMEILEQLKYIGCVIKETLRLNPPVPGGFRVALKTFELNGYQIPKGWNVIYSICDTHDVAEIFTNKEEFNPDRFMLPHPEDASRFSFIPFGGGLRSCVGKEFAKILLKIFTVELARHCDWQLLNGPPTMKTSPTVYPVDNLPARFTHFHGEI

CYP26B1 [2] = target: T2, CYP26B1 (Homo sapiens, UniProt Q9NR63); test: Depletion of 4-OH-RA, 18-OH-RA and 4-oxo-RA by recombinant CYP26B1; format: in vitro ADME; conditions: 200 nM initial substrate, mono-exponential decay
T2 sequence (Q9NR63 1-512): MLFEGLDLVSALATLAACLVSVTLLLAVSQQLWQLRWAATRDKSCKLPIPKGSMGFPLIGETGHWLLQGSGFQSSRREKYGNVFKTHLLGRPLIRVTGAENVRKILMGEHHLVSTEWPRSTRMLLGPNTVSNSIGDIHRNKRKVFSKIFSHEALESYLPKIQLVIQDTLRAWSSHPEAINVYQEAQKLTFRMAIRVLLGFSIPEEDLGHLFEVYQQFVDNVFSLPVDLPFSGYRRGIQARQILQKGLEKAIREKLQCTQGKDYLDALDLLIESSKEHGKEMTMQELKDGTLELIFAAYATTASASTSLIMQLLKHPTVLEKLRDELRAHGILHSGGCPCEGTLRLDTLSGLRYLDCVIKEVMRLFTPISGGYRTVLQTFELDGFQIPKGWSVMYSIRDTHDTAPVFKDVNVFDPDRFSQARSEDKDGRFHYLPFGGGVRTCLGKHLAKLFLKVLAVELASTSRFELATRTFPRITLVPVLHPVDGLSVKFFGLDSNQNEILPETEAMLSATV

purified CYP26B1 = target: T3, purified CYP26B1 (Homo sapiens, UniProt Q9NR63); test: Ligand-induced binding spectra with purified CYP26B1
T3 sequence (Q9NR63 1-512): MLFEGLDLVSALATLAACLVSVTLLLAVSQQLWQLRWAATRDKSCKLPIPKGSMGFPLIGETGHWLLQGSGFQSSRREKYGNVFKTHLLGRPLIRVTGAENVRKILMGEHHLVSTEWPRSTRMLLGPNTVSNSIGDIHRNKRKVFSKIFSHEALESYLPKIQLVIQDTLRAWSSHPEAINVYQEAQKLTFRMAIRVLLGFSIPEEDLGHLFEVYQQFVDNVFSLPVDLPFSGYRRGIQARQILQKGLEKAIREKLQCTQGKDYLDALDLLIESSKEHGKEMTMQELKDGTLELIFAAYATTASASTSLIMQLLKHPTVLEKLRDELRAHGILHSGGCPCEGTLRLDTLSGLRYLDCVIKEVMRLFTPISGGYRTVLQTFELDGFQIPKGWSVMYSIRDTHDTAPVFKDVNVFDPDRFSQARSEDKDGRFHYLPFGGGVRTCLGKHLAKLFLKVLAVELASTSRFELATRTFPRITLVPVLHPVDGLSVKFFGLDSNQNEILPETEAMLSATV
Summary of the method: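 Human CYP26B1 expressed in Sf9 insect cells, solubilized with NP40 and cholate, and purified on a Talon cobalt affinity column. Active P450 was quantified by CO difference spectrum. Enzyme at 235 pmol/mL in 100 mM KPi (pH 7.4) with 20% glycerol; absolute spectrum recorded first. Test ligand was added to test and reference cuvettes in 12.5 nM steps until saturation and maximal absorbance change.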

CYP3As and CYP2C8 = conditions: by CYP3As and CYP2C8; cited from earlier work
CYP26A1 [3] = target: T1, CYP26A1; test: Kinetics of 4-OH-RA and 18-OH-RA formation from atRA by recombinant CYP26A1
CYP26B1 [4] = target: T2, CYP26B1; test: Kinetics of 4-OH-RA and 18-OH-RA formation from atRA by recombinant CYP26B1; conditions: substrate atRA
[5] = substrate: CC1=C(/C=C/C(C)=C/C=C/C(C)=C/C(=O)O)C(C)(C)CCC1; test: cells, lysate or membranes named; conditions: other: substrate atRA, 37.0 °C

CC(/C=C/C1=C(CO)CCCC1(C)C)=C\C=C\C(C)=C\C(=O)O [18-OH-RA, 18-hydroxyretinoic acid]
kdep (depletion rate constant) (CYP26A1 [1]): 0.12 ± 0.01 min⁻¹ | fold efficiency of CYP26A1 over CYP26B1 in depleting substrate (CYP26A1 [1]): 2–4 fold | kdep (depletion rate constant) (CYP26B1 [2]): 0.03 ± 0.01 min⁻¹

CC1=C(/C=C/C(C)=C/C=C/C(C)=C/C(=O)O)C(C)(C)CCC1 [atRA, All-trans-retinoic acid]
binding of atRA with CYP26B1 (magnitude of difference spectrum) (purified CYP26B1; atRA concentration dependent): tight binding | ligand-induced difference spectrum type (purified CYP26B1; purified CYP26B1 235 pmol/mL, atRA 10 nM to 500 nM, low-to-high spin shift of heme iron): type I difference spectrum | Vmax for atRA hydroxylation (CYP3As and CYP2C8): 2–5 pmol/min/pmol P450 | intrinsic clearance of atRA metabolism (CYP3As and CYP2C8): 0.2–0.4 µL/min/pmol P450 | fold efficiency of CYP26A1 over CYP26B1 in overall depletion of atRA (CYP26A1 [3]; formation of multiple primary metabolites (4-OH-RA, 18-OH-RA and 16-OH-RA)): approximately 20 fold | Km for CYP26A1 relative to CYP26B1 (CYP26A1 [3]; substrate atRA): two-fold higher | Clint, 4-OH RA formation (CYP26A1 [3]; substrate atRA, CYP26A1): 190 µL/min/pmol P450 | Clint, 18-OH RA formation (CYP26A1 [3]; substrate atRA, CYP26A1): 102 µL/min/pmol P450 | Vmax, 4-OH RA formation (CYP26A1 [3]; substrate atRA, CYP26A1): 9.5 ± 2.2 pmol/min/pmol P450 | Vmax, 18-OH RA formation (CYP26A1 [3]; substrate atRA, CYP26A1): 5.0 ± 0.5 pmol/min/pmol P450 | lower Vmax for 18-OH-RA formation compared to 4-OH-RA formation (CYP26A1 [3]; substrate atRA, CYP26A1): 45% | 18-OH-RA formation by CYP26B1 (CYP26B1 [4]): could be detected but the formation was insufficient to determine kinetic constants | Vmax of CYP26B1 mediated 4-OH-RA formation relative to CYP26A1 (CYP26B1 [4]): 10% | fold higher intrinsic clearance by CYP26B1 than by CYP3A4 and CYP2C8 (CYP26B1 [4]): approximately 100 fold | Clint, 4-OH RA formation (CYP26B1 [4]; CYP26B1): 43 µL/min/pmol P450 | Vmax, 4-OH RA formation (CYP26B1 [4]; CYP26B1): 0.81 ± 0.2 pmol/min/pmol P450

CC1=C(/C=C/C(C)=C/C=C/C(C)=C/C(=O)O)C(C)(C)CCC1O (centres unmarked) [4-OH-RA]
kdep (depletion rate constant) (CYP26A1 [1]): 0.10 ± 0.01 min⁻¹ | fold efficiency of CYP26A1 over CYP26B1 in depleting substrate (CYP26A1 [1]): 2–4 fold | kdep (depletion rate constant) (CYP26B1 [2]): 0.03 ± 0.01 min⁻¹

CC1=C(/C=C/C(C)=C/C=C/C(C)=C/C(=O)O)C(C)(C)CCC1=O [4-oxo-RA]
kdep (depletion rate constant) (CYP26A1 [1]): 0.05 ± 0.01 min⁻¹ | fold efficiency of CYP26A1 over CYP26B1 in depleting substrate (CYP26A1 [1]): 2–4 fold | kdep (depletion rate constant) (CYP26B1 [2]): 0.02 ± 0.00 min⁻¹

B1: CYP26A1 (Homo sapiens) (protein)
chain: MGLPALLASALCTFVLPLLLFLAAIKLWDLYCVSGRDRSCALPLPPGTMGFPFFGETLQMVLQRRKFLQMKRRKYGFIYKTHLFGRPTVRVMGADNVRRILLGEHRLVSVHWPASVRTILGSGCLSNLHDSSHKQRKKVIMRAFSREALECYVPVITEEVGSSLEQWLSCGERGLLVYPEVKRLMFRIAMRILLGCEPQLAGDGDSEQQLVEAFEEMTRNLFSLPIDVPFSGLYRGMKARNLIHARIEQNIRAKICGLRASEAGQGCKDALQLLIEHSWERGERLDMQALKQSSTELLFGGHETTASAATSLITYLGLYPHVLQKVREELKSKGLLCKSNQDNKLDMEILEQLKYIGCVIKETLRLNPPVPGGFRVALKTFELNGYQIPKGWNVIYSICDTHDVAEIFTNKEEFNPDRFMLPHPEDASRFSFIPFGGGLRSCVGKEFAKILLKIFTVELARHCDWQLLNGPPTMKTSPTVYPVDNLPARFTHFHGEI
kcat ([5]; CYP26A1): 10 pmol/min/pmol P450 | kcat ([5]; CYP26A1, abstract): 10 pmol/min/pmol

B2: CYP26B1 (Homo sapiens) (protein)
chain: MLFEGLDLVSALATLAACLVSVTLLLAVSQQLWQLRWAATRDKSCKLPIPKGSMGFPLIGETGHWLLQGSGFQSSRREKYGNVFKTHLLGRPLIRVTGAENVRKILMGEHHLVSTEWPRSTRMLLGPNTVSNSIGDIHRNKRKVFSKIFSHEALESYLPKIQLVIQDTLRAWSSHPEAINVYQEAQKLTFRMAIRVLLGFSIPEEDLGHLFEVYQQFVDNVFSLPVDLPFSGYRRGIQARQILQKGLEKAIREKLQCTQGKDYLDALDLLIESSKEHGKEMTMQELKDGTLELIFAAYATTASASTSLIMQLLKHPTVLEKLRDELRAHGILHSGGCPCEGTLRLDTLSGLRYLDCVIKEVMRLFTPISGGYRTVLQTFELDGFQIPKGWSVMYSIRDTHDTAPVFKDVNVFDPDRFSQARSEDKDGRFHYLPFGGGVRTCLGKHLAKLFLKVLAVELASTSRFELATRTFPRITLVPVLHPVDGLSVKFFGLDSNQNEILPETEAMLSATV
kcat ([5]; CYP26B1): 0.8 pmol/min/pmol P450 | kcat ([5]; CYP26B1, abstract): 0.8 pmol/min/pmol
